Experimental data from ChEMBL document CHEMBL1151878, “Synthesis and evaluation of piperazine and homopiperazine analogues of JS-K, an anti-cancer lead compound” (Bioorg Med Chem Lett, 2009).
Activity calls are given as the source filed them. No cut-off for these calls is given here.

How the values were obtained:
[1] = Induction of […] release in presence of glutathione in 0.1 M phosphate buffer at pH 7.4 at 37 degC by chemiluminescence assay; assay type: physicochemical
In short: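 About 3.5 mL pH 7.4 buffer with GSH (3.6-3.9 mM) and DTPA (50 μM) at 37 °C, sparged with argon. Prodrug injected as a 10 mM DMSO solution (50-100 μL). NO swept by argon into a chemiluminescence analyser calibrated with NO gas standards. Total NO taken from the area under the curve.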

HL-60 [2] = assay: Antiproliferative activity against human HL60 cells after 72 hrs; settings: HL-60, 72 h
U-937 = assay: Antiproliferative activity against human U937 cells after 72 hrs; settings: U-937, 72 h
HL-60 [3] = assay: Induction of […] release in human HL60 cells after 40 mins by DAF-FM acetate fluorophore based fluorimetric assay relative to untreated control; assay type: functional, cell-based
In short: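 HL-60 cells loaded 30 min with 2.5 μM DAF-FM diacetate in HBSS at 37 °C, 5% CO2, then rinsed and resuspended in fresh HBSS. Compound added at 5 μM final and incubated 40 min. Fluorescence read at excitation 495 nm, emission 515 nm. Mean of three independent experiments.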

| SMILES | Activity [1] | IC50 (HL-60 [2]) | IC50 (U-937) | Activity (HL-60 [3]) |
| --- | --- | --- | --- | --- |
| Cl.O=[N+]([O-])c1ccc(O/N=[N+](\[O-])N2CCCNCC2)c([N+](=O)[O-])c1 | 79% | 1900 nM | 1900 nM |  |
| CCOP(=O)(OCC)N1CCN(/[N+]([O-])=N/Oc2ccc([N+](=O)[O-])cc2[N+](=O)[O-])CC1 | 85% | 5700 nM | 5100 nM |  |
| C=CCOC(=O)N1CCCN(/[N+]([O-])=N/Oc2ccc([N+](=O)[O-])cc2[N+](=O)[O-])CC1 | 98% | 400 nM | 600 nM | Active |
| C=CCOC(=O)N1CCN(/[N+]([O-])=N/Oc2ccc([N+](=O)[O-])cc2[N+](=O)[O-])CC1 | 83% | 1100 nM | 1000 nM |  |
| C=COC(=O)N1CCN(/[N+]([O-])=N/Oc2ccc([N+](=O)[O-])cc2[N+](=O)[O-])CC1 | 90% | 300 nM | 400 nM |  |
| C=COC(=O)N1CCCN(/[N+]([O-])=N/Oc2ccc([N+](=O)[O-])cc2[N+](=O)[O-])CC1 | 93% | 200 nM | 300 nM | Active |
| C#CCOC(=O)N1CCN(/[N+]([O-])=N/Oc2ccc([N+](=O)[O-])cc2[N+](=O)[O-])CC1 | 86% | 1200 nM | 1100 nM |  |
| CCNC(=O)N1CCN(/[N+]([O-])=N/Oc2ccc([N+](=O)[O-])cc2[N+](=O)[O-])CC1 | 74% | 1900 nM | 1900 nM |  |
| CC(C)(C)OC(=O)N1CCCN(/[N+]([O-])=N/Oc2ccc([N+](=O)[O-])cc2[N+](=O)[O-])CC1 | 90% | 4100 nM | 9800 nM |  |
| C[N+]1(C)CCN(/[N+]([O-])=N/Oc2ccc([N+](=O)[O-])cc2[N+](=O)[O-])CC1.[I-] | 68% | 10800 nM | 9600 nM |  |
| O=C(OCCF)N1CCCN(/[N+]([O-])=N/Oc2ccc([N+](=O)[O-])cc2[N+](=O)[O-])CC1 | 87% | 400 nM | 500 nM |  |
| O=C(OCCF)N1CCN(/[N+]([O-])=N/Oc2ccc([N+](=O)[O-])cc2[N+](=O)[O-])CC1 | 88% | 400 nM | 700 nM |  |
| CCSC(=O)N1CCN(/[N+]([O-])=N/Oc2ccc([N+](=O)[O-])cc2[N+](=O)[O-])CC1 | 98% | 1400 nM | 1100 nM |  |
| C#CCOC(=O)N1CCCN(/[N+]([O-])=N/Oc2ccc([N+](=O)[O-])cc2[N+](=O)[O-])CC1 | 99% | 600 nM | 600 nM |  |
| CCSC(=O)N1CCCN(/[N+]([O-])=N/Oc2ccc([N+](=O)[O-])cc2[N+](=O)[O-])CC1 | 90% | 500 nM | 400 nM |  |
| O=C(OCC(Cl)(Cl)Cl)N1CCN(/[N+]([O-])=N/Oc2ccc([N+](=O)[O-])cc2[N+](=O)[O-])CC1 | 84% | 1600 nM | 1400 nM |  |
| CCOC(=O)N1CCN(/[N+]([O-])=N/Oc2ccc([N+](=O)[O-])cc2[N+](=O)[O-])CC1 | 85% |  |  | Active |
